Measurements from ChEMBL document CHEMBL4028876, “Discovery of a Novel Piperidine-Based Inhibitor of Cholesteryl Ester Transfer Protein (CETP) That Retains Activity in Hypertriglyceridemic Plasma” (J Med Chem, 2017).
The source made the active and inactive calls. The calls are words filed in the database; no cut-off is given here.

Legend:
Syrian golden hamster [1] = assay: Reduction in LDL cholesterol level in Syrian hamster plasma at 0.3 and 10 mg/kg, po dosed once daily for 2 weeks and measured 24 hrs post last dose by HPLC size exclusion chromatography method relative to control; assay type: functional, organism-based; settings: Mesocricetus auratus
Procedure, shortened: (§1)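 Chow-fed hamsters gavaged once daily in the morning for 2 weeks (0.3, 1, 3, 10 mg/kg; vehicle 10 mL/kg). Blood is drawn from the abdominal vein under isoflurane 24 h post last dose, after a 16 h fast. Lipoprotein cholesterol is measured by Superose 6 HPLC with online enzymatic detection at 580 nm, standardized to control plasma. Mean ± SEM, n=6, Dunnett test.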

Rattus norvegicus [2] = assay: Toxicity in cannulated Sprague-Dawley rat assessed as increase in mean arterial pressure at 5 mg/kg, iv by blood pressure transducer based method; assay type: organism-based; settings: in vivo
[3] = Drug uptake in Syrian hamster adrenal tissue at 10 mg/kg, po dosed once daily for 14 days measured 24 hrs post last dose by LC-MS/MS method; assay type: ADME, organism-based, Mesocricetus auratus, Adrenal gland; settings: in vivo
Procedure, shortened: (§2)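 Chow-fed hamsters dosed orally once daily for 14 days. Blood and ~100 mg adipose, adrenal and liver samples are taken 24 h after the final dose. Tissues are flash-frozen and stored at −80 °C. Total drug concentrations are measured by LC-MS/MS. Mean ± SEM, seven animals per group.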

[4] = Clearance in Sprague-Dawley rat plasma at 1 mg/kg, iv or 3 mg/kg, po by LC-ESI-MS/MS analysis; assay type: ADME, organism-based
Procedure, shortened: (§3)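 Conscious 7-week-old male Sprague-Dawley rats on standard diet with free water. Dosing is 1 mg/kg iv bolus in N-methylpyrrolidin-2-one/PEG 200, or 3 mg/kg oral suspension in 0.5% aqueous methylcellulose. Blood is sampled at various time points after administration.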

[5] = Oral bioavailability in Sprague-Dawley rat at 3 mg/kg by LC-ESI-MS/MS analysis; assay type: ADME, organism-based; settings: in vivo; procedure, shortened: as §3
Serum [6] = assay: Drug uptake in HDL fraction of human serum from human donors with normal triglyceride levels (<150 mg/dL) by LC-MS/MS method; assay type: ADME, cell-free
Procedure, shortened: (§4)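 Pooled unfasted human serum (mean TG 122, 347 or 958 mg/dL) spiked with inhibitor to 500 ng/mL, 37 °C, 1 h. NaBr density-gradient ultracentrifugation, 18.5 h at 15 °C. Acetonitrile precipitation, glyburide internal standard, LC-MS/MS in duplicate. Result given as % of total across pools.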

[7] = Selectivity for inhibition of CYP2D6 (unknown origin) to IC50 for inhibition of CETP in human plasma
Serum [8] = assay: Drug uptake in HDL fraction of human serum from human donors with triglyceride levels ( 300-500 and >750 mg/dL) by LC-MS/MS method; assay type: ADME, cell-free; procedure, shortened: as §4
[9] = Volume of distribution in Sprague-Dawley rat at 1 mg/kg, iv or 3 mg/kg, po by LC-ESI-MS/MS analysis; assay type: ADME, organism-based; settings: in vivo; procedure, shortened: as §3
[10] = target: T1, Cholesteryl ester transfer protein (Homo sapiens) (UniProt P11597); assay: Inhibition of CETP activity in human serum at upto 1200 mg/dl serum triglyceride concentration by LC-MS/MS method; settings: in the assay text read “fluorescence method” for “LC-MS/MS method”
T1 sequence (whole entry): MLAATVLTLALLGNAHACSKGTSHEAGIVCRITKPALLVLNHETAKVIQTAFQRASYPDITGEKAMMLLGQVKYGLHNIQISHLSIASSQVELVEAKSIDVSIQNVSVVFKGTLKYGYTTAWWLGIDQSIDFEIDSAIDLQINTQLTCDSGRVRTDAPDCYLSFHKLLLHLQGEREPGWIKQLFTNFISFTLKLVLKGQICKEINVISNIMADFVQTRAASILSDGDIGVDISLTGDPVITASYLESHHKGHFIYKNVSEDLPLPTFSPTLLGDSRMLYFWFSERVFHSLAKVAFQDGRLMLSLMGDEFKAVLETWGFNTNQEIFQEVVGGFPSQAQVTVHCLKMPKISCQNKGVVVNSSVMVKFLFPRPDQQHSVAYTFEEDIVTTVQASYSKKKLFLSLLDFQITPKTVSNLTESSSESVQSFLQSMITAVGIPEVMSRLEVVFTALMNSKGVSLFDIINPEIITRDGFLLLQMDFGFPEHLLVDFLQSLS
Procedure, shortened: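 Three human serum pools of differing triglyceride level. IC50 values are the mean of two replicates per pool.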

[11] = Drug uptake in Syrian hamster adipose tissue at 10 mg/kg, po dosed once daily for 14 days measured 24 hrs post last dose by LC-MS/MS method; assay type: ADME, organism-based, Mesocricetus auratus; settings: in vivo; procedure, shortened: as §2
Cytochrome P450 3A4 [12] = target: T2, Cytochrome P450 3A4 (Homo sapiens, UniProt P08684); assay: Inhibition of CYP3A4 (unknown origin) in the presence of testosterone; assay type: ADME
T2 sequence (P08684 whole entry): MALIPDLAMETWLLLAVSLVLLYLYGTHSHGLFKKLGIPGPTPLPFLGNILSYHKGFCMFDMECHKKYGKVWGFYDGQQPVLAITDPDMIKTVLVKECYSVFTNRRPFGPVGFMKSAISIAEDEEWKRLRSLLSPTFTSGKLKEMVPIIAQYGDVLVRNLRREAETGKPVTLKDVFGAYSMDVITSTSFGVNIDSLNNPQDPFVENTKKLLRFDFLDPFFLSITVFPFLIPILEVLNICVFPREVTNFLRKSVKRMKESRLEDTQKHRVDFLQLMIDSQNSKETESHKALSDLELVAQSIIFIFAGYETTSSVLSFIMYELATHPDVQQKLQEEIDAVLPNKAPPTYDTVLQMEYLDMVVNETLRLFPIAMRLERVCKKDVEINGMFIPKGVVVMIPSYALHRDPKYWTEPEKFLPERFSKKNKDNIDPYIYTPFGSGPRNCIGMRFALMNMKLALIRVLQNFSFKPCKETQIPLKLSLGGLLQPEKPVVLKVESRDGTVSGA

[13] = AUC (infinity) in Sprague-Dawley rat at 1 mg/kg, iv or 3 mg/kg, po by LC-ESI-MS/MS analysis; assay type: ADME, organism-based; settings: in vivo; procedure, shortened: as §3
[14] = Drug uptake in Syrian hamster plasma at 10 mg/kg, po dosed once daily for 14 days measured 24 hrs post last dose by LC-MS/MS method; assay type: ADME, organism-based, Mesocricetus auratus; settings: in vivo; procedure, shortened: as §2
Serum [15] = assay: Drug uptake in triglyceride rich lipoprotein fraction of human serum from human donors with triglyceride levels ( 300-500 and >750 mg/dL) by LC-MS/MS method; assay type: ADME, cell-free; procedure, shortened: as §4
[16] = Half life in Sprague-Dawley rat at 1 mg/kg, iv or 3 mg/kg, po by LC-ESI-MS/MS analysis; assay type: ADME, organism-based; settings: in vivo; procedure, shortened: as §3
Serum [17] = assay: Drug uptake in lipoprotein deficient serum fraction of human serum from human donors with triglyceride levels ( 300-500 and >750 mg/dL) by LC-MS/MS method; assay type: ADME, cell-free; procedure, shortened: as §4
NCI-H295R = assay: Toxicty in human NCI-H295R cells assessed as increase in aldosterone levels at 0.1 to 10000 nM after 24 hrs by scintillation proximity assay; assay type: toxicity, cell-based; settings: 10 µM
Syrian golden hamster [18] = assay: Inhibition of CETP in Syrian hamster blood at 0.3 to 10 mg/kg, po dosed once daily for 2 weeks and measured 24 hrs post last dose; assay type: functional, organism-based; settings: Mesocricetus auratus
Hamster [19] = assay: Increase in HDL cholesterol levels in hamster plasma by HPLC size exclusion chromatography method relative to control; assay type: functional; settings: Cricetinae; procedure, shortened: as §1
Cytochrome P450 2C9 = Cytochrome P450 2C9 (Homo sapiens, UniProt P11712); assay: Inhibition of CYP2C9 (unknown origin); assay type: ADME
Sequence of Cytochrome P450 2C9 (P11712 whole entry): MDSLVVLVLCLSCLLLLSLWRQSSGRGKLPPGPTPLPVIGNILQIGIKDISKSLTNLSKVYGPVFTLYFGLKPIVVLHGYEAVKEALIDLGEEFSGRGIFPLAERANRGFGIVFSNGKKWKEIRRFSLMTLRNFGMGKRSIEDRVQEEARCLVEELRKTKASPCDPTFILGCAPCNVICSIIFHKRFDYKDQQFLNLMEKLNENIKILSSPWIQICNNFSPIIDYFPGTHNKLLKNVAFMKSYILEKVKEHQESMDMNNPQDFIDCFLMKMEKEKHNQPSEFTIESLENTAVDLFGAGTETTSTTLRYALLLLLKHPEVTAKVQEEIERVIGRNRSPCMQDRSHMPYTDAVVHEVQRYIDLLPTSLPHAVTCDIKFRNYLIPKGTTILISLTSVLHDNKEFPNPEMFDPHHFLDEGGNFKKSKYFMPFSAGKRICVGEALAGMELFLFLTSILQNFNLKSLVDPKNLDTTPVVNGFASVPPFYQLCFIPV

Serum [20] = assay: Drug uptake in LDL fraction of human serum from human donors with normal triglyceride levels (<150 mg/dL) by LC-MS/MS method; assay type: ADME, cell-free; procedure, shortened: as §4
Serum [21] = assay: Drug uptake in lipoprotein deficient serum fraction of human serum from human donors with normal triglyceride levels (<150 mg/dL) by LC-MS/MS method; assay type: ADME, cell-free; procedure, shortened: as §4
[22] = 1-Octanol-phosphate buffered saline partition coefficient, log D of compound at […] by tandem mass spectrometry method; assay type: physicochemical
[23] = Selectivity for inhibition of CYP3A4 (unknown origin) to IC50 for inhibition of CETP in human plasma
Rattus norvegicus [24] = assay: Toxicity in cannulated Sprague-Dawley rat assessed as increase in plasma aldosterone levels at 5 mg/kg, iv by radioimmunoassay; assay type: organism-based; settings: in vivo
Hamster [25] = assay: Ex vivo inhibition of CETP activity in hamster hypertriglyceridemia model treated with 100 mg/kg, iv Triton WR-1339 dosed 5 hrs post compound dose measured every 15 mins for 120 mins by fluorescence method; assay type: functional, organism-based; settings: Cricetinae
Procedure, shortened: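 Chow-fed hamsters given a single gavage dose of compound or vehicle. Triton WR-1339 (100 mg/kg) or saline is given iv 5 h later, and plasma is taken 3 h after that. Plasma (final 80%) is mixed with fluorescent donor in 50 mM Tris-HCl pH 7.4, 150 mM NaCl, 2 mM EDTA. Ex/em 485/535 nm, read every 15 min for 120 min at 37 °C. Activity is the 30–90 min slope. Five animals per group.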

Plasma = assay: Protein binding in human plasma using [14C]-labeled compound after 3 hrs by scintillation counting based ultracentrifugation method; assay type: ADME, cell-free
Procedure, shortened: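 Human plasma spiked with [14C]-labelled compound at 50−10000 ng/mL, then ultracentrifuged 3 h at 37 °C at 306000g. Supernatant radioactivity is counted by scintillation. Bound fraction = (total − supernatant)/total.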

[26] = Selectivity for inhibition of CYP2C9 (unknown origin) to IC50 for inhibition of CETP in human plasma
Cytochrome P450 3A4 [27] = target: T2, Cytochrome P450 3A4; assay: Inhibition of CYP3A4 (unknown origin) in the presence of midozolam; assay type: ADME
Serum [28] = assay: Drug uptake in LDL fraction of human serum from human donors with triglyceride levels ( 300-500 and >750 mg/dL) by LC-MS/MS method; assay type: ADME, cell-free; procedure, shortened: as §4
Serum [29] = assay: Drug uptake in triglyceride rich lipoprotein fraction of human serum from human donors with normal triglyceride levels (<150 mg/dL) by LC-MS/MS method; assay type: ADME, cell-free; procedure, shortened: as §4
Syrian golden hamster [30] = assay: Increase in HDL cholesterol level in Syrian hamster plasma at 0.3 and 10 mg/kg, po dosed once daily for 2 weeks and measured 24 hrs post last dose by HPLC size exclusion chromatography method relative to control; assay type: functional, organism-based; settings: Mesocricetus auratus; procedure, shortened: as §1
Syrian golden hamster [31] = assay: Reduction in LDL cholesterol level in Syrian hamster plasma at 0.3 and 10 mg/kg, po dosed once daily for 2 weeks and measured 24 hrs post last dose by HPLC size exclusion chromatography method; assay type: functional, organism-based; settings: Mesocricetus auratus; procedure, shortened: as §1
Cytochrome P450 2D6 = Cytochrome P450 2D6 (Homo sapiens, UniProt P10635); assay: Inhibition of CYP2D6 (unknown origin); assay type: ADME
Sequence of Cytochrome P450 2D6 (P10635 whole entry): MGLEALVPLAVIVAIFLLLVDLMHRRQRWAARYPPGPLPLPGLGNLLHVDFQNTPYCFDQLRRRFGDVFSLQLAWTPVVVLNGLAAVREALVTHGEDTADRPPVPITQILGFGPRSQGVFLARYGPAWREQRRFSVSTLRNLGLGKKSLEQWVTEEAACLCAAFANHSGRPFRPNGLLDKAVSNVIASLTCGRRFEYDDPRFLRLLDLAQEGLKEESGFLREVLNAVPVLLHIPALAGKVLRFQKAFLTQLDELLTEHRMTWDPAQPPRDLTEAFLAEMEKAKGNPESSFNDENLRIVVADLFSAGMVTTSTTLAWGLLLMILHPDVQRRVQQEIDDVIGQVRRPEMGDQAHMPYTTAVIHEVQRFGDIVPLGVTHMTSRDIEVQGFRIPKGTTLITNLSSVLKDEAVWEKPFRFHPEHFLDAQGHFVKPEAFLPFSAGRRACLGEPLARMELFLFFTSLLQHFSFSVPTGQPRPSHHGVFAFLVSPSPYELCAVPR

[32] = target: T1, Cholesteryl ester transfer protein (Homo sapiens); assay: Inhibition of CETP in human plasma at 100 uM measured every 30 mins for 120 mins by fluorescence method
Procedure, shortened: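 Pooled EDTA plasma from healthy male donors (final 50%) with compound in DMSO (final 1%). The reaction is started with fluorescent donor solution. Ex/em 485/535 nm, read every 30 min for 120 min at 37 °C. Activity is the 30–90 min slope. Torcetrapib (1 or 10 µM) and DMSO define 100% and 0% inhibition. IC50 is fitted to duplicate wells by a logistic equation.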

Syrian golden hamster [33] = assay: Inhibition of CETP in Syrian hamster blood at 3 and 10 mg/kg, po dosed once daily for 2 weeks and measured 24 hrs post last dose; assay type: functional, organism-based; settings: Mesocricetus auratus

Drug uptake [3]	Drug uptake (Serum [6])	inhibition [10]	Drug uptake [11]	Drug uptake [14]	Drug uptake (Serum [15])	Drug uptake (Serum [20])	Drug uptake (Serum [21])	logD [22]	Drug uptake (Serum [29])	Structure (SMILES)	Activity (Syrian golden hamster [1])	Activity (NCI-H295R)	Activity (Hamster [19])	inhibition (Hamster [25])	Activity (Syrian golden hamster [30])	Activity (Syrian golden hamster [31])	other results
Not Active	Active	Active	Not Active	Active	Active	Active	Active	5.2	Active	CC[C@@H]1C[C@H](N(Cc2cc(C(F)(F)F)cc(C(F)(F)F)c2)c2ncc(-c3cnn(C)c3)cn2)C[C@H](CC)N1C(=O)O[C@H]1CC[C@H](C(=O)O)CC1	Active	Non-Toxic	Dose-dependent effect	Active	Dose-dependent effect	Dose-dependent effect	Activity (Rattus norvegicus [2]): Non-Toxic; clearance [4]: 1.5 mL/min/kg; bioavailability [5]: 43%; Selectivity ratio [7]: >170; Drug uptake (Serum [8]): Active; Vd [9]: 0.57 L/kg; IC50 (Cytochrome P450 3A4 [12]): > 50 µM; AUC(0-inf) [13]: 27.2 µM·h; half-life [16]: 5.8 h; Drug uptake (Serum [17]): Active; inhibition (Syrian golden hamster [18]): Active; IC50 (Cytochrome P450 2C9): 19 µM; Selectivity ratio [23]: >170; Activity (Rattus norvegicus [24]): Non-Toxic; PPB (Plasma): 99.4%; Selectivity ratio [26]: >170; IC50 (Cytochrome P450 3A4 [27]): 10.6 µM; Drug uptake (Serum [28]): Active; IC50 (Cytochrome P450 2D6): 31 µM
										CC[C@@H]1C[C@H](N(Cc2cc(C(F)(F)F)cc(C(F)(F)F)c2)C(=O)OC)CCN1C(=O)OC(C)(C)C (racemic)							inhibition [32]: 70%
Active	Active	inactive	Active	Not Active	Active	Active	Active	> 5.9	Active	COc1cc(F)c(C(C)C)cc1-c1ccc(C(F)(F)F)cc1CN1C(=O)O[C@H](c2cc(C(F)(F)F)cc(C(F)(F)F)c2)[C@@H]1C [ANACETRAPIB]	Active	Non-Toxic	Dose-dependent effect	inactive	Dose-dependent effect	Dose-dependent effect	inhibition (Syrian golden hamster [33]): Active
